Bioassay records: PubChem BioAssay, several laboratories
Sampled rows, rich in hits. Any-hit rate of the full collection: about 2.9%.
Efflux pump mplx: antifungal efflux pump inhibition, Nile Red retention. S. cerevisiae Candida pump triplex. inhibition, % at 10 µM. hit rate 0.44% among 330,000;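 active = plate passing quality check with inhibition over a set limit, or well fluorescence over plate mean plus 4 SD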;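 note: Nile Red retained in pooled yeast measured as flow cytometry median fluorescence; 0% = buffer negative control and 100% = Enniatin B positive control; higher means more Nile Red kept so more efflux inhibition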
MC4R antag cAMP: blocks human MC4R cAMP signaling. MC4R-expressing cells, MTII-stimulated cAMP, LANCE TR-FRET. hit rate 0.48% among 360,000. inhibition, % at 6.5 µM. AID 540295;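 active = inhibition above its plate's cutoff, the mean of tested wells on that plate plus 3 SD, cut at about 29% in these data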;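 note: 0% = Melanotan II alone and 100% = Melanotan II plus saturating MCL0020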
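System: U2OS cells stably expressing human melanocortin 4 receptor (MC4R). Reagent: Melanotan II challenge after compound preincubation. Doses: 6.5 µM. Times: 30-min compound, 1-h challenge, 1-h detection, room temperature. Measured by: TR-FRET with Eu-cAMP and labeled anti-cAMP, 671 nm. Replicates: singlicate.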
GalR3 antag: human GalR3 antagonism; inhibition, % at 3 µM; hit rate 0.44% among 360,000; O60755; HEK293 GalR3-CNG cAMP membrane potential fluorescence; galR3 body fused to GalR1 C-terminus;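 active = inhibition above the screen-wide average plus 3 SD, cut at about 13% in these data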;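 note: forskolin and galanin both at EC90 stimulate the cells; cAMP rise reported by CNG channel membrane potential dye signal; 0% = forskolin plus galanin with DMSO and 100% = forskolin alone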
Target sequence (O60755 1-299 limits assumed): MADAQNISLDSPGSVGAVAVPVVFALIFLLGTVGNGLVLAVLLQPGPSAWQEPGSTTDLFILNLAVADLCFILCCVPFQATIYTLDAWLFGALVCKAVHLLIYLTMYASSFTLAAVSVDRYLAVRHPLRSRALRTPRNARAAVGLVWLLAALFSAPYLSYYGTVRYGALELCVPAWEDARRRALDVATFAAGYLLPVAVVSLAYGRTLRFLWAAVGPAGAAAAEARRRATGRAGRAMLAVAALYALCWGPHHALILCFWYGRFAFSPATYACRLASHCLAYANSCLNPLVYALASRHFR
Calb FLC: affects C. albicans growth with fluconazole; C. albicans CaCi-2 (fluconazole-resistant clinical isolate) + fluconazole, Alamar Blue growth, 48 h; growth inhibition, % (no concentration beside the values); hit rate 0.57% among 300,000;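 active = growth inhibition above about 58% in most replicates, limit read from the data, passing the limit was not always enough; inconclusive = exactly half the replicates above a set limit; inactive = most replicates below a set limit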;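 note: all wells also contain fluconazole at 8 µg/ml as a sub-toxic cotreatment; 0% = median of DMSO wells and 100% = median of geldanamycin control wells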
TAG inh: reduces triacylglycerol accumulation in H9c2 cells. Nile Red lipid (TAG) fluorescence; cells loaded with 200 µM oleic acid. inhibition, % at 12.5 µM. hit rate 0.66% among 230,000. AID 651582;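 active = pattern-corrected inhibition of lipid staining of at least 50% with the nuclear-stain viability signal not falling by more than 50%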;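 note: 0% = DMSO wells and 100% = triacsin C control wells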
MC4R ag barr: agonists of human melanocortin 4 receptor (MC4R) beta-arrestin; P32245; U2OS MC4R beta-arrestin complementation, luminescence; percent of melanotan II response, DMSO zero; activation, % at 8.9 µM; hit rate 0.98% among 360,000; AID 540308;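 active = activation above a per-plate cutoff, the mean activation of sample wells on that plate plus 3 SD, cut at about 8% in these data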
H9c2 TAG conf: triacylglycerol accumulation inhibition, confirmation; shares compounds with TAG inh; H9c2 lipid accumulation, Nile Red fluorescence; cells loaded with 200 µM oleic acid; inhibition, % at 12.5 µM; hit rate 71% among 990;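 active = mean inhibition across replicates of 40% or more; inactive = mean inhibition below 40%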;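 note: plate controls were DMSO only wells for no effect and Triacsin C treated wells for full effect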
An asterisk follows results filed as active; ? = inconclusive; . = no result given.

SMILES | Efflux pump mplx | MC4R antag cAMP | GalR3 antag | Calb FLC | TAG inh | MC4R ag barr | H9c2 TAG conf
COc1ccc(C(=O)NCCN2CCC(n3c(=O)[nH]c4ccccc43)CC2)cc1F | . | . | -7.6 | . | . | . | .
CC(C)(C)S(=O)(=O)N1C[C@H]2CC(=O)C(CCO)=C2[C@@H]1CCO | . | . | -7.3 | . | . | . | .
Cc1onc(-c2ccc(Cl)cc2Cl)c1-c1csc(N/N=C/c2ccccc2Cl)n1 | -0.2 | -0.9 | -2.3 | 1.1 | 56.8* | -1.0 | 37.6
CCOC(=O)c1cc(CC)sc1NC(=O)c1ccc(N2CCOCC2)c([N+](=O)[O-])c1 | 0.5 | 10.7 | . | -3.8 | . | -1.7 | .
O=C(Nc1ccc(/C=C/c2nc3ccccc3o2)cc1)c1c(F)cccc1F | 0.0 | 10.0 | -3.2 | -3.9 | 54.4* | 8.9* | 55.0*
COC(=O)/C=C1\Nc2ccc(Cl)cc2C(=O)NC1=O | . | . | -6.5 | . | . | . | .
O=C(COC(=O)C1=COCCO1)NCc1ccc(Cl)cc1Cl | . | 8.2 | 0.2 | . | 66.0* | 0.3 | 9.2
Cc1ncc(CO)c(CO)c1OCC(O)CN1CCN(c2ccc(F)cc2)CC1 (stereo not given) | . | . | -8.2 | . | . | . | .
COC(=O)C[C@H]1CC[C@@H](NC(=O)C2CC2)[C@@H](CO)O1 | . | . | -4.5 | . | . | . | .
COc1ccc(CNC(=O)C2CCN(c3nc(-c4ccccc4)nc4c3CCC4)CC2)cc1 | 0.0 | 15.4 | -2.6 | -0.1 | 52.4* | 0.8 | 41.5*
Oc1ccc(C[C@H]2CNC(=S)N2CC2CCCN2C[C@H](Cc2ccc(O)cc2)N2C[C@H](Cc3ccc(O)cc3)N(CC3CCCCC3)C2=S)cc1 (stereo not given in full) | . | 16.9 | -6.6 | . | 75.4* | -2.9 | 72.8*
CCCC(=O)Nc1nc2nc(-c3ccccc3)cc(-c3ccccc3)n2n1 | -0.2 | 4.3 | -4.3 | 13.5 | 52.2* | -1.4 | 35.7
O=C(CCC1CCCCC1)NCCN1C2=NC[C@@H](Cc3ccccc3)N2C[C@H]1Cc1ccc(O)cc1 | . | -0.7 | -2.0 | -7.2 | 62.9* | -1.0 | 62.1*
CN(C)CCNC(=O)c1cccc2nc3cccc(F)c3nc12 | . | -24.8 | -2.6 | . | 91.5 | 0.1 | .
CCCCCCCCN1C(=O)[C@@H](CC(=O)NCCCCc2ccccc2)C[C@@]2(C(=O)OC)C1=C[C@H](C1CCCC1)O[C@@H]2C | . | . | -2.8 | . | . | . | .
O=C(C/C=N\O)Nc1ccc(Oc2ccccc2)cc1 | 0.1 | -2.4 | -2.7 | 2.0 | 25.7 | -0.8 | .
CCC1SC2=NC(C)=C(C(=O)OCC(C)C)C(/C=C/c3ccccc3OC)N2C1=O (stereo not given) | -0.2 | 5.5 | -5.7 | ? | 71.9* | 0.7 | 20.9
CCCCCC(=C/c1ccccc1)/C=N/Nc1ccc(S(=O)(=O)N2CCOCC2)cc1[N+](=O)[O-] | . | 2.3 | -5.6 | . | 82.9* | -1.2 | 81.0*
CCCCSc1nnc(-c2ccc(NC(=O)CCc3ccccc3)cc2)n1C | 0.0 | -1.1 | -4.3 | -0.8 | 51.5* | 0.3 | 34.2
Cc1ccc(NNC(=O)c2cc(C(C)(C)C)nn2Cc2ccccc2)cc1 | 0.0 | 1.8 | -4.9 | 1.2 | 12.2 | 6.5 | .
Cc1ccc(CC2(OCCN(C)C)CCC(C(C)(C)C)CC2)cc1 (stereo not given) | . | -6.8 | -1.3 | . | 83.8* | 4.2 | 62.6*
C=C1c2nc3ccccc3n2C=C(c2ccc(C)cc2)N1c1ccccc1 | . | -2.5 | -6.4 | . | 56.4* | -1.2 | 79.5*
CCN1/C(=C\C=C(C(C)=O)C(C)=O)Sc2ccccc21 | 0.0 | -14.1 | -7.0 | 9.7 | -18.4 | -0.5 | .
O=S(=O)(O)c1ccc(N=Nc2ccccc2)cc1 | 0.1 | 3.3 | -9.0 | -3.4 | -9.3 | -0.7 | .
N#Cc1ccccc1NC(=O)COC(=O)/C=C/c1cn(-c2ccccc2)nc1-c1ccc(Cl)cc1 | . | 10.1 | -2.2 | . | 84.0 | -1.5 | .
